Common to all, as to format: functional, cell-based, Homo sapiens
In test [1] the test system is Calu-6. Put plainly: Cytotoxic activity was determined in vitro in Calu-6 cell line culture at pH 6.8. The method in brief: (§1)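 Seeded at 2×10^6 cells/plate. Next day, switched to pH 6.8 medium (1.3 g NaHCO3/L, serum acidified with 1 N HCl) and equilibrated in 5% CO2. Exposed for 2 h at 37°C in quadruplicate to 50–0.8 µg/mL (1:2 series; acetone ≤5%), then given drug-free pH 7.4 medium until controls were confluent. Read by formaldehyde fixation and crystal violet at 550 nm. IC50 from dose–response curves, mean of four assays ± SD.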

The test system of test [2] is KB. Put plainly: Cytotoxic activity was determined in vitro in KB cell line culture at pH 6.8. The method in brief: (§2)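 Cells at 2×10^6/plate were moved the next day into pH 6.8 medium (1.3 g NaHCO3/L; serum given 1 N HCl; 30 min 5% CO2). Treated 2 h at 37°C, quadruplicate, 50–0.8 µg/mL in 1:2 steps (acetone ≤5%), then grown in drug-free pH 7.4 medium to control confluence. Crystal violet stain eluted with ethanol/1% acetic acid before A550. IC50 from curves, mean of four assays ± SD.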

Test [3] relates to MCF7. Nature of the test: Cytotoxic activity was determined in vitro in MCF-7 cell line culture at pH 7.4. Summed up: (§3)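 Using pH 7.4 medium (2.2 g NaHCO3/L) on cells plated a day earlier at 2×10^6/plate, with equilibration in 5% CO2. Compounds were applied for 2 h at 37°C in quadruplicate at 50–0.8 µg/mL (1:2; acetone ≤5%), followed by drug-free pH 7.4 medium until controls were confluent. Fixed and stained with crystal violet, dye eluted with ethanol/1% acetic acid, read at 550 nm. IC50 from curves, mean of four ± SD.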

The test system of test [4] is LXF-289 cell line. Put plainly: Cytotoxic activity was determined in vitro in LXF-289 cell line culture at pH 7.4. The method in brief:
(§4)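 Plated at 2×10^6 cells/plate. After one day, medium was replaced with pH 7.4 medium (2.2 g NaHCO3/L) and equilibrated under 5% CO2. Cells got 2 h at 37°C, in quadruplicate, of a 1:2 series 50–0.8 µg/mL (acetone ≤5%), then drug-free pH 7.4 medium for 24–96 h until controls were confluent. Fixed with 3% formaldehyde, stained with 1% crystal violet, A550. IC50 from dose–response curves; mean of four assays ± SD.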

Test [5] concerns SK-MEL-25. Nature of the test: Cytotoxic activity was determined in vitro in SK-MEL-25 cell line culture at pH 6.8. Summed up:
as §1

For test [6], the system named is LXF-289 cell line. Put plainly: Cytotoxic activity was determined in vitro in LXF-289 cell line culture at pH 6.8. The method in brief: as §1
The test system of test [7] is KB. Put plainly: Cytotoxic activity was determined in vitro in KB cell line culture at pH 7.4. The method in brief:
as §3

Test [8] concerns SK-OV-3. Put plainly: Cytotoxic activity was determined in vitro in SK-OV-3 cell line culture at pH 7.4. The method in brief: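 With 1×10^6 cells/plate seeded, medium was changed the next day to pH 7.4 (2.2 g NaHCO3/L) under 5% CO2. Cells were exposed 2 h at 37°C in quadruplicate to a 1:2 series of 50–0.8 µg/mL (acetone ≤5%), then given drug-free pH 7.4 medium until controls were confluent. Crystal violet read at 550 nm after formaldehyde fixation. IC50 from curves; mean of four assays ± SD.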

Test [9] concerns SK-OV-3. Put plainly: Cytotoxic activity was determined in vitro in SK-OV-3 cell line culture at pH 6.8. Summed up:
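SK-OV-3 seeded at 1×10^6 cells/plate. Next day, placed in pH 6.8 medium (1.3 g NaHCO3/L, HCl-treated serum, 5% CO2). Given 2 h at 37°C, in quadruplicate, of 50–0.8 µg/mL (1:2; acetone ≤5%), then drug-free pH 7.4 medium until controls were confluent. Formaldehyde-fixed and crystal violet-stained, A550. IC50 from dose–response curves, mean of four assays ± SD.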

Test [10] has as its system MCF7. Put plainly: Cytotoxic activity was determined in vitro in MCF-7 cell line culture at pH 6.8. The method in brief: as §2
For test [11], the system named is Calu-6. Nature of the test: Cytotoxic activity was determined in vitro in Calu-6 cell line culture at pH 7.4. Summed up: as §4
The subject of test [12] is SK-MEL-25. Nature of the test: Cytotoxic activity was determined in vitro in SK-MEL-25 cell line culture at pH 7.4. The method in brief: as §4

For orientation: IC50 means the concentration that inhibits the measured activity by half. Read a low IC50 as greater potency in that assay.

For the substance “2,6-dimethoxy-1,3,5,7-tetrathia-4-platinaspiro[3.3]heptane”, the IC50 in test [1] was 11 µM; in [2] it was 20 µM; in [3], 19 µM; in test [4], 102 µM; in test [5], 14 µM; in test [6] it was 39 µM. Also, the IC50 in test [7] turned out to be 49 µM; in [8], 47 µM; in [9] it was 26 µM; in test [10] it was 7 µM; in test [11], 21 µM; in test [12], 80 µM.
As to “2,6-bis(hexyloxy)-1,3,5,7-tetrathia-4-platinaspiro[3.3]heptane”, the IC50 is 23 µM in test [1]; 64 µM in test [2]; 47 µM in test [3]; above 91 µM in test [4]; 37 µM in test [5]; above 91 µM in test [6]. Further, the concentration for half-maximal inhibition (IC50) in test [7] is above 91 µM; in test [8] it was 130 µM; in [9] it was 102 µM; in test [10] it was 44 µM; in test [11], 37 µM; in test [12], 70 µM.
On to “2,6-bis(2,2-dimethyl-3-phenylpropoxy)-1,3,5,7-tetrathia-4-platinaspiro[3.3]heptane”, for which the half-inhibitory concentration (IC50) is 10 µM in [1]; above 50 µM in test [2]; above 50 µM in test [3]; above 50 µM in test [4]; above 50 µM in test [5]; above 50 µM in test [6]. Besides, the IC50 in [7] is above 50 µM; in [8], above 50 µM; in test [9], above 50 µM; in [10], above 50 µM; in test [11], 17 µM; in test [12] it was above 50 µM.
For “2,6-bis(cyclohexyloxy)-1,3,5,7-tetrathia-4-platinaspiro[3.3]heptane”, the IC50 in test [1] came out at 3 µM; in test [2], 6 µM; in test [3], 9 µM; in test [4] it was 12 µM; in test [5] it was 3 µM; in [6] it was 6 µM. Also, the IC50 was 9 µM in test [7]; 12 µM in test [8]; 9 µM in [9]; 5 µM in test [10]; 8 µM in test [11]; 8 µM in [12].
For the substance “2,6-bis(nonyloxy)-1,3,5,7-tetrathia-4-platinaspiro[3.3]heptane”, the IC50 in test [1] is above 76 µM; in test [2] it was above 76 µM; in [3], 30 µM; in [4] it was 53 µM; in test [5], above 76 µM; in [6], 38 µM. For the same substance, the IC50 in [7] is above 76 µM; in test [8], above 76 µM; in test [9] it was above 76 µM; in test [10] it was 24 µM; in test [11], above 76 µM; in test [12], above 76 µM.
Regarding “2,6-bis(cyclopentyloxy)-1,3,5,7-tetrathia-4-platinaspiro[3.3]heptane”, the half-maximal inhibitory concentration (IC50) came out at 3 µM in test [1]; 14 µM in test [2]; 10 µM in test [3]; 38 µM in [4]; 5 µM in test [5]; 37 µM in test [6]. Further, the IC50 is 24 µM in test [7]; 26 µM in test [8]; 17 µM in test [9]; 5 µM in test [10]; 5 µM in [11]; 9 µM in [12].
Regarding “2,6-bis(pentan-3-yloxy)-1,3,5,7-tetrathia-4-platinaspiro[3.3]heptane”, the IC50 was 3 µM in test [1]; 4 µM in [2]; 6 µM in [3]; 10 µM in test [4]; 5 µM in [5]; 8 µM in test [6]. Also, the half-maximal inhibitory concentration (IC50) came out at 5 µM in [7]; 5 µM in test [8]; 8 µM in test [9]; 5 µM in test [10]; 5 µM in [11]; 9 µM in [12].
With “2,6-bis(propan-2-yloxy)-1,3,5,7-tetrathia-4-platinaspiro[3.3]heptane”, the IC50 in test [1] amounted to 6 µM; in test [2] it was 6 µM; in test [3], 7 µM; in [4], 30 µM; in test [5], 6 µM; in [6], 10 µM. In addition, the IC50 worked out at 10 µM in test [7]; 33 µM in [8]; 14 µM in test [9]; 3 µM in test [10]; 10 µM in test [11]; 12 µM in [12].

Values taken from ChEMBL document CHEMBL1149157, “Synthesis and structure-activity relationship of novel antitumoral platinum xanthate complexes” (J Med Chem, 2004).
